We go through 1 compound from ChEMBL document CHEMBL4145607, “Tamarixetin Exhibits Anti-inflammatory Activity and Prevents Bacterial Sepsis by Increasing IL-10 Production” (J Nat Prod, 2018).

The source made the active and inactive calls. No cut-off for these calls is given here.

The subject of assay [1] is Mus musculus. In words: Antiinflammatory activity in Balb/c mouse model of LPS-induced endotoxemia assessed as reduction in serum AST level at 1 mg/kg, ip pretreated for 1 hr followed by LPS-challenge measured after 12 hrs by ELISA. The format is functional, organism-based. The method, boiled down:
(§1)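 In BALB/c mice, 1 mg·kg−1 i.p. was given 1 h before LPS 10 mg·kg−1 i.p. After 12 h, serum AST, ALT and BUN were measured by ELISA. Means ± SEM.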

Assay [2] has as its system BMDC. In words: Inhibition of Escherichia coli K1 infection-induced immune response in C57BL/6 mouse BMDC assessed as reduction in TNFalpha secretion at 25 uM pretreated for 60 to 120 mins followed by Escherichia coli K1 infection for 6 hrs by ELISA. The assay is classed as functional, cell-based. The method, boiled down: (§2)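 BMDCs from C57BL/6 mice were given 25 μM compound and E. coli K1, […]. Timing was: compound 30 min before a 6 h infection; cotreatment for 6 h; or compound for 30–120 min with 6 h infection. Supernatant cytokines (TNF-α, IL-6, IL-10, IL-12p70) were measured by ELISA. At least three experiments in triplicate.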

Assay [3] relates to Mus musculus. The assay can be described thus: Antiinflammatory activity in Balb/c mouse model of LPS-induced endotoxemia assessed as increase in IL10 producing B10 population in splenocyte at 1 mg/kg, ip pretreated for 1 hr followed by LPS-challenge measured after 12 hrs by flow cytometric analysis. The assay is classed as functional, organism-based.
For assay [4], the system named is BMDC. In words: Inhibition of Escherichia coli K1 infection-induced immune response in C57BL/6 mouse BMDC assessed as reduction in IL-12p70 secretion at 25 uM pretreated for 30 mins followed by Escherichia coli K1 infection for 6 hrs by ELISA. The format is functional, cell-based. The method, boiled down:
as §2

In assay [5] the test system is Mus musculus. The assay can be described thus: Antiinflammatory activity in Balb/c mouse model of LPS-induced endotoxemia assessed as reduction in serum blood urea nitrogen level at 1 mg/kg, ip pretreated for 1 hr followed by LPS-challenge measured after 12 hrs by ELISA. The format is functional, organism-based. The method, boiled down:
as §1

The subject of assay [6] is BMDC. In words: Inhibition of Escherichia coli K1 infection-induced immune response in C57BL/6 mouse BMDC assessed as increase in IL10 secretion at 25 uM pretreated for 60 to 120 mins followed by Escherichia coli K1 infection for 6 hrs by ELISA. The format is functional, cell-based. Put shortly:
as §2

For assay [7], the system named is BMDC. In words: Inhibition of LPS-induced immune response in C57BL/6 mouse BMDC assessed as reduction in IL-6 secretion up to 25 uM pretreated for 30 mins followed by LPS-challenge measured after 6 hrs by ELISA. The assay is classed as functional, cell-based. Put shortly: (§3)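 Mouse BMDCs (female C57BL/6 bone marrow, GM-CSF-derived, ≥90% CD11c+ on day 7) pretreated 30 min with graded compound concentrations, then stimulated with LPS 50 ng/mL for 6 h. Supernatant TNF-α, IL-6, IL-10 and IL-12p70 quantified by sandwich ELISA. Mean ± SEM vs LPS-only cells; experiments repeated at least three times.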

In assay [8] the test system is Mus musculus. The assay can be described thus: Antiseptic activity in Balb/c mouse model of Escherichia coli K1 infection-induced sepsis assessed as increase in survival rate at 1 mg/kg, ip pretreated for 1 hr followed by Escherichia coli K1 infection measured up to 20 hrs relative to control. The assay is classed as functional.
The test system of assay [9] is Mus musculus. The assay can be described thus: Antiseptic activity in Balb/c mouse model of Escherichia coli K1 infection-induced sepsis assessed as reduction in serum TNFalpha level at 1 mg/kg, ip pretreated for 1 hr followed by Escherichia coli K1 infection measured after 2 hrs by ELISA. The assay is classed as functional, organism-based. Put shortly:
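BALB/c mice received 1 mg·kg−1 i.p. 1 h before i.p. E. coli K1 RS218, 1 × 10^6 CFU per mouse. Serum was collected at 2 h, and TNF-α, IL-6 and IL-10 were quantified by sandwich ELISA. Means ± SEM.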

Assay [10] has as its system Mus musculus. In words: Antiinflammatory activity in Balb/c mouse model of LPS-induced endotoxemia assessed as reduction in infiltration of immune cells at 1 mg/kg, ip pretreated for 1 hr followed by LPS-challenge measured after 12 hrs by hematoxylin and eosin staining based microscopic analysis. The format is functional, organism-based. Put shortly: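 Dosing was 1 mg·kg−1 i.p. 1 h before LPS 10 mg·kg−1 i.p. in BALB/c mice. At 12 h lungs were perfused and formalin-fixed, then paraffin-embedded. 5 μm sections were H&E-stained and imaged by microscope. Representative of three independent experiments.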

Assay [11] has as its system Mus musculus. In words: Antiseptic activity in Balb/c mouse model of Escherichia coli K1 infection-induced sepsis assessed as reduction in bacterial count in lungs at 1 mg/kg, ip pretreated for 1 hr followed by Escherichia coli K1 infection measured after 12 hrs. The assay is classed as functional, organism-based. Put shortly: (§4)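 Pretreatment was 1 mg·kg−1 i.p. 1 h before i.p. E. coli K1 (1 × 10^6 CFU per mouse) in BALB/c mice. At 12 h, lungs, liver and kidneys were homogenized in PBS and diluted 1:1000. 10 μL was plated on LB agar, incubated 24 h at 37 °C, and colonies counted.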

The subject of assay [12] is Mus musculus. In words: Antiseptic activity in Balb/c mouse model of Escherichia coli K1 infection-induced sepsis assessed as reduction in bacterial count in liver at 1 mg/kg, ip pretreated for 1 hr followed by Escherichia coli K1 infection measured after 12 hrs. The format is functional, organism-based. The method, boiled down:
as §4

The subject of assay [13] is Mus musculus. The assay can be described thus: Antiinflammatory activity in Balb/c mouse model of LPS-induced endotoxemia assessed as increase in serum IL10 level at 1 mg/kg, ip pretreated for 1 hr followed by LPS-challenge measured after 2 hrs by ELISA. The format is functional, organism-based. Put shortly:
(§5)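 BALB/c mice were dosed with 1 mg·kg−1 i.p. 1 h before LPS 10 mg·kg−1 i.p. Serum was taken 2 h later, and TNF-α, IL-6 and IL-10 were measured by sandwich ELISA. Means ± SEM.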

The subject of assay [14] is Mus musculus. In words: Antiinflammatory activity in Balb/c mouse model of LPS-induced endotoxemia assessed as reduction in serum IL6 level at 1 mg/kg, ip pretreated for 1 hr followed by LPS-challenge measured after 2 hrs by ELISA. The assay is classed as functional, organism-based. Put shortly: as §5
Assay [15] concerns Mus musculus. The assay can be described thus: Antiseptic activity in Balb/c mouse model of Escherichia coli K1 infection-induced sepsis assessed as reduction in serum ALT level at 1 mg/kg, ip pretreated for 1 hr followed by Escherichia coli K1 infection measured after 2 hrs by ELISA. The assay is classed as functional, organism-based.
The subject of assay [16] is Mus musculus. In words: Antiinflammatory activity in Balb/c mouse model of LPS-induced endotoxemia assessed as increase in survival rate at 1 mg/kg, ip pretreated for 1 hr followed by LPS-challenge measured over 72 hrs relative to control. The format is functional. Put shortly:
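Female-unspecified BALB/c mice given compound i.p. 1 h before i.p. LPS (20 mg·kg−1); survival followed over 72 h.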

Assay [17] relates to BMDC. The assay can be described thus: Inhibition of Escherichia coli DH5alpha infection-induced immune response in C57BL/6 mouse BMDC assessed as reduction in TNFalpha secretion at 25 uM pretreated for 60 to 120 mins followed by Escherichia coli DH5alpha infection for 6 hrs by ELISA. The format is functional, cell-based. The method, boiled down: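 C57BL/6 BMDCs received 25 μM compound and E. coli DH5α, 3 × 10^6 CFU·mL−1. Schedules were: compound 30 min before a 6 h infection; co-addition for 6 h; or compound for 30, 60, 90 or 120 min plus 6 h infection. Supernatant TNF-α, IL-6, IL-10 and IL-12p70 were measured by ELISA. At least three experiments in triplicate.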

The subject of assay [18] is BMDC. In words: Inhibition of LPS-induced immune response in C57BL/6 mouse BMDC assessed as increase in IL10 secretion up to 25 uM pretreated for 30 mins followed by LPS-challenge measured after 6 hrs by ELISA. The format is functional, cell-based. Put shortly: as §3

For the compound `COc1ccc(-c2oc3cc(O)cc(O)c3c(=O)c2O)cc1O` [TAMARIXETIN], the result in assay [1], in assay [3], in [5], in assay [9], in [10] and in assay [11] was Active. The result in assay [12], in assay [13], in assay [14] and in assay [15] was Active. Besides, the inhibition result in [2], in [6] and in [17] was “inactive” each time. Besides, the inhibition entry in assay [4], in assay [7] and in assay [18] was “Active” each time. Besides, the figures for the Activity in [8] and in [16] were 60% and 80%, respectively.
